The values below come from article PMC3975472 (Biomolecules & Therapeutics, 2014).

One may read the IC50 as the point on the concentration scale where inhibition reaches its midpoint. High values mean a need for much substance, low ones inhibition by little substance.

Molecules are shown by their SMILES. Structures can show the parent of a compound that is named as a salt. Where only a bound is given, the exact number is not on record here.

Data set [1] concerns 9 cytochrome P450 (CYP) family members (CYP1A2, CYP2A6, CYP2B6, CYP2C8, CYP2C9, CYP2C19, CYP2D6, CYP2E1, and CYP3A4). Description: Cocktail probe assay in pooled HLMs, all 9 CYP isoforms together. It is filed as in vitro ADME, human. Conditions: 0–50 μM, 37°C 60 min. Summed up: (§1)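 Pooled HLMs (0.1 mg) in 0.1 M potassium phosphate, pH 7.4, with cocktail probe substrates, NADPH-generating system and test compound (0.1–25 μM, six levels). Pre-incubation with NADPH for 0 or 15 min (reference inhibitor: 20 min), then 60 min at 37°C. Stopped with acidified acetonitrile plus terfenadine internal standard; metabolites by LC-MS/MS (MRM). IC50 from percent activity vs log[I]; duplicates.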

The target of a further data set is T1, CYP2C8 (Homo sapiens, UniProt P10632).
T1 sequence (P10632 1-490): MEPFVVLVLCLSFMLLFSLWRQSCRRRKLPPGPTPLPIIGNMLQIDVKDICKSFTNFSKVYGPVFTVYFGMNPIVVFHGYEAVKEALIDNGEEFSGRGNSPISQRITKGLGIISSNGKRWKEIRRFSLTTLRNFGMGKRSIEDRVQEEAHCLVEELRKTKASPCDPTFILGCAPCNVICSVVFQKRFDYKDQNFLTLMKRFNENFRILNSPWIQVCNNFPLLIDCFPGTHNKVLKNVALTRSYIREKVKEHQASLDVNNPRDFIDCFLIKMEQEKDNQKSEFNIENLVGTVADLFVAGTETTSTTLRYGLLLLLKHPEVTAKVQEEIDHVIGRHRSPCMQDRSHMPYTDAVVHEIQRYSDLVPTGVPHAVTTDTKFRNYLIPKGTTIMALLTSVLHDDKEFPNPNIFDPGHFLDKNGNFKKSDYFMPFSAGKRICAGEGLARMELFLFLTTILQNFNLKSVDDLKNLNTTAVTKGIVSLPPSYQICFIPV
Description: Cocktail probe assay in pooled HLMs: CYP2C8-catalyzed amodiaquine N-deethylase. Conditions: pre-incubation 20 min with NADPH, mean of duplicates. It is filed as in vitro ADME. Put shortly: as §1

The next data set has as its target T2, CYP2A6 (Homo sapiens, UniProt P11509).
T2 sequence (P11509 1-494): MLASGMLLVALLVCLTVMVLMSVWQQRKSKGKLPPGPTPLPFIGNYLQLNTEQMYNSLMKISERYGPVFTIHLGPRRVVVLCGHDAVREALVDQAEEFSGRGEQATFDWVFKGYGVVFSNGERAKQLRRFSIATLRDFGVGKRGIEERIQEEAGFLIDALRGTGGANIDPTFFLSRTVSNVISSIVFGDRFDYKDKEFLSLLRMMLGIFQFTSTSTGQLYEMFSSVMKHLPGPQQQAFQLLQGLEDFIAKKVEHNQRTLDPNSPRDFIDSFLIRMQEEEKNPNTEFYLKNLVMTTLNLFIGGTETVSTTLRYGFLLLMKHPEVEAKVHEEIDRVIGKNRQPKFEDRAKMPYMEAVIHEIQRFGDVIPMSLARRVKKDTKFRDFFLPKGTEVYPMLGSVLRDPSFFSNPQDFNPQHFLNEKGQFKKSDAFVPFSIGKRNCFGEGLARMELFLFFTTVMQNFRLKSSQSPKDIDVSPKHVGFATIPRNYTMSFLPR
In words: Cocktail probe assay in pooled HLMs: CYP2A6-catalyzed coumarin 7-hydroxylase. The class given is in vitro ADME. Conditions: pre-incubation 20 min with NADPH, mean of duplicates. Put shortly:
as §1

The target in another data set is CYP2E1 (Homo sapiens, UniProt P05181). The class given is in vitro ADME. Particulars: IC50, HLMs, pre-incubation 20 min with NADPH, mean of duplicates. Put shortly: as §1
The target of a further data set is T3, CYP1A2 (Homo sapiens, UniProt P05177).
T3 sequence (P05177 1-516): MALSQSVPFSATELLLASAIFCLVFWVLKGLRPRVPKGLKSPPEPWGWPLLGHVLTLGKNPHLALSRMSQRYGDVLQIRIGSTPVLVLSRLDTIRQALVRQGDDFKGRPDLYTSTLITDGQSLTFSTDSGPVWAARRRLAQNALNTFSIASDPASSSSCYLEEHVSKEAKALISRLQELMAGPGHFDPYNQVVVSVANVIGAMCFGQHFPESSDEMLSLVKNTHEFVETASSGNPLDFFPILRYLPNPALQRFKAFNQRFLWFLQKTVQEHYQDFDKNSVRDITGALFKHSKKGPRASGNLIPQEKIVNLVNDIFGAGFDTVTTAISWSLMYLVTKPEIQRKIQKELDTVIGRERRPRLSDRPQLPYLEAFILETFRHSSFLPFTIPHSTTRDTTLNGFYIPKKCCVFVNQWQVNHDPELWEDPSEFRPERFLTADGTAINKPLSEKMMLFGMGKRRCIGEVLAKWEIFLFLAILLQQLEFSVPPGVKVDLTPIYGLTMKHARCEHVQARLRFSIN
In words: Cocktail probe assay in pooled HLMs: CYP1A2-catalyzed phenacetin O-deethylase. It is filed as in vitro ADME. Particulars: pre-incubation 20 min with NADPH, mean of duplicates. Put shortly: as §1

The target of another data set is T4, CYP2B6 (Homo sapiens, UniProt P20813).
T4 sequence (P20813 1-491): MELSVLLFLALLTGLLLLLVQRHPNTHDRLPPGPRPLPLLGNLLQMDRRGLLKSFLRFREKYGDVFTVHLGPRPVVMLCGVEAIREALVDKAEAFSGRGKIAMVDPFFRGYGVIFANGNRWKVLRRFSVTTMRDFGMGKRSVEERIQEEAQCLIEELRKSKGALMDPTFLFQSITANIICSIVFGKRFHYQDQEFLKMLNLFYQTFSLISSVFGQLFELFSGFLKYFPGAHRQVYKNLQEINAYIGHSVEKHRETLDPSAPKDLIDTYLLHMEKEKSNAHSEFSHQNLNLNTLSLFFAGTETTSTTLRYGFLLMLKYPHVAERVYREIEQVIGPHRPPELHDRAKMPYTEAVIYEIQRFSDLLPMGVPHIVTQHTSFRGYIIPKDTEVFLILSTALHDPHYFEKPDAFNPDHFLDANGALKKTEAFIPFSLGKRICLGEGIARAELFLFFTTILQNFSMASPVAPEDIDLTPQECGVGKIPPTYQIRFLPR
Description: Cocktail probe assay in pooled HLMs: CYP2B6-catalyzed bupropion hydroxylase. The class given is in vitro ADME. Particulars: pre-incubation 20 min with NADPH, mean of duplicates. Summed up: as §1

The target of the next data set is CYP2C19 (Homo sapiens, UniProt P33261). Description: Cocktail probe assay in pooled HLMs: CYP2C19-catalyzed omeprazole 5-hydroxylase. Particulars: pre-incubation 20 min with NADPH, mean of duplicates. The class given is in vitro ADME. Summed up:
as §1

The target in a further data set is CYP2D6 (Homo sapiens, UniProt P10635). It is filed as in vitro ADME. Conditions: IC50, HLMs, pre-incubation 20 min with NADPH, mean of duplicates. Put shortly: as §1
A further data set deals with CYP2C9 (Homo sapiens, UniProt P11712). Description: Cocktail probe assay in pooled HLMs: CYP2C9-catalyzed diclofenac 4′-hydroxylase. Particulars: pre-incubation 20 min with NADPH, mean of duplicates. The class given is in vitro ADME. Summed up: as §1
CYP2C9, sequence (P11712 whole entry): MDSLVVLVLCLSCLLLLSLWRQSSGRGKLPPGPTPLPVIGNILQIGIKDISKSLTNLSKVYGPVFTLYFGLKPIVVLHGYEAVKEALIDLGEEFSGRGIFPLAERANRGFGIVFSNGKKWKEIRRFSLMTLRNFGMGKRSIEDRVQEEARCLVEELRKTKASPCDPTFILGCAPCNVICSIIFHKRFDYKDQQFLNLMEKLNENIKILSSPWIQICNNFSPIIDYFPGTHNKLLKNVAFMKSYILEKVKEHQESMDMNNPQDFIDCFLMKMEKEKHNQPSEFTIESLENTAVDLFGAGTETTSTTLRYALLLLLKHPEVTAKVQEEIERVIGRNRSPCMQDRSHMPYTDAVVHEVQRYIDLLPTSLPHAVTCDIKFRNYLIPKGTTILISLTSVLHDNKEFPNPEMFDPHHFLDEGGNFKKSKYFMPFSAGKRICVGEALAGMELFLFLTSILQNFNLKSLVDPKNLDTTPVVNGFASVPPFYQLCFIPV

CYP2E1, sequence (P05181 whole entry): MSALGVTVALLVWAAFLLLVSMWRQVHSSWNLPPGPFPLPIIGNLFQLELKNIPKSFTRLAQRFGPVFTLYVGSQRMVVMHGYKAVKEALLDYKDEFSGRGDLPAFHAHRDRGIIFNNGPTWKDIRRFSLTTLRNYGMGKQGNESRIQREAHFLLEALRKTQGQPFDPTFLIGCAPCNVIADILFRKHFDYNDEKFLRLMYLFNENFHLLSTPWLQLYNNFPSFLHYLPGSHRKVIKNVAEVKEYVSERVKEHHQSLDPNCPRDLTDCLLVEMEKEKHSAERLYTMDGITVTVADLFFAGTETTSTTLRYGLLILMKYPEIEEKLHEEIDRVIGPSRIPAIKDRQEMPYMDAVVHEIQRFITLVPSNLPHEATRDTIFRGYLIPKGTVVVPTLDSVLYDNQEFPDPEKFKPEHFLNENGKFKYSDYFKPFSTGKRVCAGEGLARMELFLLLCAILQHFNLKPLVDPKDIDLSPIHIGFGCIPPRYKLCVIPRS
CYP2C19, sequence (P33261 whole entry): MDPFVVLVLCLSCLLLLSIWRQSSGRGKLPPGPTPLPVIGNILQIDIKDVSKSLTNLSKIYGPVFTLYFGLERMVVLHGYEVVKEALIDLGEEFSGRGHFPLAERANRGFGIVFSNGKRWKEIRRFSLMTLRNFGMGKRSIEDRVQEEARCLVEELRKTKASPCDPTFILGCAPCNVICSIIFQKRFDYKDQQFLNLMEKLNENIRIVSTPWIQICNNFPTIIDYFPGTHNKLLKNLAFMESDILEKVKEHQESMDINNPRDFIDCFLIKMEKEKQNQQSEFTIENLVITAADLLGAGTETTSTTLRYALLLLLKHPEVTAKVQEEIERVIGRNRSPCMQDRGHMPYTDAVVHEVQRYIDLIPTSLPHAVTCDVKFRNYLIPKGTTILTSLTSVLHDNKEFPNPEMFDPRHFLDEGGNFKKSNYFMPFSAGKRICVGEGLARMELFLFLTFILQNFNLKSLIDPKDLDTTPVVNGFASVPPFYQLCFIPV
CYP2D6, sequence (P10635 whole entry): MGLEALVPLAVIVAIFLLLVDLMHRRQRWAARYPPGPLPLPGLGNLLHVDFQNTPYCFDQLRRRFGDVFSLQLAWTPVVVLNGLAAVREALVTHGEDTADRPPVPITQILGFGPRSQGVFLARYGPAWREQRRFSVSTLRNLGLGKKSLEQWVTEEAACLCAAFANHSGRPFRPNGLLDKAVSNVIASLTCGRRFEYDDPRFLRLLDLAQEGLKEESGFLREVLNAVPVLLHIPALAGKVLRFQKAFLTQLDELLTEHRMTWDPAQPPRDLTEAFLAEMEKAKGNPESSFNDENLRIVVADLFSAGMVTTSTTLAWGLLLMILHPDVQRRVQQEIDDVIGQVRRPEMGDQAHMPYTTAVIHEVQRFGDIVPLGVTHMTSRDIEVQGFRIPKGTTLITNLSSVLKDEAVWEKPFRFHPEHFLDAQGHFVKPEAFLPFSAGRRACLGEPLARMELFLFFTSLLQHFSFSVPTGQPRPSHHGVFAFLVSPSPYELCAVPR

On to `CC(=O)Oc1c2oc3cc(O)c(O)cc3c2c(OC(C)=O)c2oc3cc(O)c(O)cc3c12` [Polyozellin, polyozellin], for which the “inhibitory effects on the activities of all 9 CYPs” value in data set [1] is recorded as “weak inhibitory effects”.

For the molecule `CCCC(C(=O)OCCN(CC)CC)(c1ccccc1)c1ccccc1` [SKF-525A, 2-diethylaminoethyl-2,2-diphenylvalerate-HCl], the IC50 on CYP2C8 is 26.5 µM; at CYP2A6 it was over 50 µM; against CYP2E1, over 50 µM; at CYP1A2, over 50 µM; at CYP2B6, 0.9 µM; against CYP2C19 it was 2.1 µM. For the same molecule, the IC50 against CYP2D6 is 3.5 µM; on CYP2C9 it was 33.4 µM.
